Reference: paper PMC6718200 (Bioorganic & medicinal chemistry, 2018)

Columns and labels:
SW620 [1] = assay: Western blotting analysis; format: cell-based, human; conditions: SW620, 0, 25, 50, 75 μM, 48 h
Summary of the method: (§1)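 Cells were treated with test compound at 0, 25, 50 and 75 μM for 48 h and lysed in RIPA with protease and phosphatase inhibitors; protein was quantified by BCA. 50 µg lysate was run on 8–15% SDS-PAGE and transferred to PVDF. Blocking was 5% BSA/TBST for 2 h at RT; primary antibodies overnight at 4 °C; HRP secondary 1:10000 for 1 h. Detection by ECL, with tubulin as loading control and densitometry. Three independent experiments; mean ± SD.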

HT29 [2] = assay: Western blotting analysis; format: cell-based, human; conditions: HT29, 0, 25, 50, 75 μM, 48 h
Summary of the method: as §1

HT29 [3] = assay: BrdU assay; format: cell-based, human; conditions: HT29, 0, 25, 50, 75 μM, 48 h
Summary of the method: (§2)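 Cells at 80% confluence were seeded at 20,000 per well and exposed to test compound at 0, 25, 50 and 75 μM for 48 h. They were pulsed with 10 μM BrdU for 2 h, fixed in paraformaldehyde, treated with 2 M HCl for 30 min, and blocked with 10% goat serum for 30 min at 37 °C. Staining used rat anti-BrdU (1:2000, overnight, 4 °C), then […] (1:2000, 120 min, RT), then DAPI at 300 nM. The % BrdU-positive cells was scored by fluorescence microscopy. Three independent experiments; mean ± SD.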

HT29 [4] = assay: Colony formation assay; format: cell-based, human; conditions: HT29, exposure for two weeks
SW620 [5] = assay: Apoptosis assessment, PI/annexin V-FITC flow cytometry; format: cell-based, human; conditions: SW620, 0, 25, 50, 75 μM, 48 h
Summary of the method: (§3)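 Cells were grown in 10% FBS medium at 37 °C and 5% CO2: HT29 in McCoy's 5a, SW620 in high-glucose DMEM. They were treated with the test compound at 0, 25, 50 or 75 μM for 48 h. Attached and floating cells were pooled, washed twice in cold PBS and stained with annexin V-FITC/PI for 15 min at room temperature. The apoptotic fraction was read by flow cytometry. Three independent experiments, mean ± SD, two-tailed t-test.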

SW620 [6] = assay: Colony formation assay; format: cell-based, human; conditions: SW620, exposure for two weeks
HT29 [7] = assay: Apoptosis assessment, PI/annexin V-FITC flow cytometry; format: cell-based, human; conditions: HT29, 0, 25, 50, 75 μM, 48 h
Summary of the method: as §3

SW620 [8] = assay: Hoechst 33342 staining; format: cell-based, human; conditions: SW620, 0, 25, 50, 75 μM, 48 h
Summary of the method: (§4)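 Chromatin-condensation assay. HT29 (McCoy's 5a) and SW620 (high-glucose DMEM), each with 10% FBS, were seeded into 24-well plates. They were treated with the test compound at 0, 25, 50 or 75 μM for 48 h, then fixed in 4% paraformaldehyde for 20 min and washed with PBS. Cells were stained with Hoechst 33342 for 15 min at 37 °C. Condensed-chromatin apoptotic cells were scored by fluorescence microscopy.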

SW620 [9] = assay: Cell cycle analysis by flow cytometry; format: cell-based, human; conditions: SW620, 0, 25, 50, 75 μM, 48 h
Summary of the method: (§5)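 Cells were cultured in 10% FBS at 37 °C and 5% CO2 (HT29 in McCoy's 5a, SW620 in high-glucose DMEM). At 80% confluence they were seeded into 6-well plates and exposed to the test compound at 0, 25, 50 or 75 μM for 48 h. Cells were washed in cold PBS and fixed in 70% ethanol at 4 °C for 24 h. They were stained with PI plus RNase A for 30 min at 37 °C in the dark, then analysed by flow cytometry. Three independent experiments.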

HT29 [10] = assay: Hoechst 33342 staining; format: cell-based, human; conditions: HT29, 0, 25, 50, 75 μM, 48 h
Summary of the method: as §4

97-kinase panel = 97-kinase panel screen; format: binding; conditions: read-out: Kd, all tested kinases
FHC cell lines = assay: MTT assay, growth inhibition in immortalized colorectal cells; format: cell-based; conditions: Homo sapiens, read-out: GI50 FHC
Summary of the method: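 MTT format: 3 × 10³ cells per well, 24 h pre-incubation, then test compound at 0–200 μM (final, from DMSO stocks) for 12, 24, 48 or 72 h. MTT at 0.5 mg/mL final for 4 h; formazan dissolved in DMSO; A570. GI50 was fitted from growth-inhibition curves, three independent experiments in sextuplicate.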

SW620 [11] = assay: BrdU assay; format: cell-based, human; conditions: SW620, 0, 25, 50, 75 μM, 48 h
Summary of the method: as §2

HT29 [12] = assay: Cell cycle analysis by flow cytometry; format: cell-based, human; conditions: HT29, 0, 25, 50, 75 μM, 48 h
Summary of the method: as §5

CC(C)CN(C(=O)c1cccnc1)c1c2ccccc2c(=O)n2c1[nH]c1ccccc12 [Compound 7g]
BCL-2 protein level (SW620 [1]): decreased
CDK1 level (SW620 [1]): decreased
MCL-1 protein level (SW620 [1]): decreased
PARP activation (SW620 [1]): significantly increased
PTEN level (SW620 [1]): increase in a concentration-dependent manner
cyclin B1 level (SW620 [1]): decreased
p21 level (SW620 [1]): increased
p53 level (SW620 [1]): increased
p-4E-BP1 level (SW620 [1]): decreased
p-AKT level (SW620 [1]): decreased
p-mTOR level (SW620 [1]): decreased
total expression levels of AKT, mTOR and 4E-BP1 (SW620 [1]): hadn’t effect
BCL-2 protein level (HT29 [2]): decreased
CDK1 level (HT29 [2]): decreased
MCL-1 protein level (HT29 [2]): decreased
PARP activation (HT29 [2]): significantly increased
PTEN level (HT29 [2]): increase in a concentration-dependent manner
cyclin B1 level (HT29 [2]): decreased
p21 level (HT29 [2]): increased
p53 level (HT29 [2]): increased
p-4E-BP1 level (HT29 [2]): decreased
p-AKT level (HT29 [2]): decreased
p-mTOR level (HT29 [2]): decreased
total expression levels of AKT, mTOR and 4E-BP1 (HT29 [2]): hadn’t effect
proliferation (BrdU immunofluorescence) (HT29 [3]): inhibited the proliferation
colony size and numbers (HT29 [4]): dramatically reduced
percentage of cells undergoing apoptosis (SW620 [5]): increased in a concentration-dependent manner
colony size and numbers (SW620 [6]): dramatically reduced
percentage of cells undergoing apoptosis (HT29 [7]): increased in a concentration-dependent manner
number of apoptosis bodies (SW620 [8]): increased in a concentration-dependent manner
average G2/M proportion (SW620 [9]): increased in a concentration-dependent manner
number of apoptosis bodies (HT29 [10]): increased in a concentration-dependent manner
Kd (97-kinase panel): > 5 µM
GI50 (FHC cell lines): > 200 µM
proliferation (BrdU immunofluorescence) (SW620 [11]): inhibited the proliferation
average G2/M proportion (HT29 [12]): increased in a concentration-dependent manner
